Data set [1] has as its system CKIα. The data set can be described thus: Western blot of CKIα degradation in human AML cells. It counts as cell-based. Particulars: MV4–11 cells, 6.5 hr. In outline:
(§1)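 MV4–11 cells were exposed to test compounds at set concentrations or DMSO for 6.5 hr and analysed by western blot, with PP2Ac as loading control.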

In data set [2] the test system is MV4–11 cells (DDR, p53, MDM2, MYC, MCL1). The data set can be described thus: Western blot of MV4–11 cells. Particulars: 6.5 hr. The class given is cell-based, human. A digest of the protocol:
as §1
A general note: A western blot detects proteins with antibodies after separation by electrophoresis.

The test system of data set [3] is MYC, MDM2, AXIN2, CCND1 mRNA in MV4–11 cells. The data set can be described thus: qPCR mRNA analysis of MV4–11 cells. The class given is cell-based, human. Particulars: 4 hr; A51 2μM, A86 2μM, BTX161 25μM. In outline: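 MV4–11 cells were treated for 4 hr with test compounds or DMSO, and transcripts were measured by qPCR. Three replicates (N = 3) were run, given as mean ± SD and compared by Student's t test.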

In data set [4] the test system is MV4–11 cells (pSer2/5 CTD, DDR, p53, MDM2, caspase 3). The data set is described as follows: Western blot of MV4–11 cells, single and combination treatment. It counts as cell-based, human. As to conditions: for DDR, p53, MDM2 and caspase 3 activation: MV4–11, single agent (BTX161 6 hr, iCDK9 4 hr, THZ1 4 hr). In outline: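 MV4–11 cells treated at several concentrations, alone or combined: CKIα degrader for 6 hr, CDK9 inhibitor for 4 hr, CDK7 inhibitor for 4 hr. Lysates immunoblotted, with PP2Ac as loading control.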

The target of a further data set is CDK7 (Homo sapiens, UniProt P50613). The data set can be described thus: KINOMEscan binding to transcriptional kinases. Particulars: for CDK7 Kd (direct binding affinity): Figure 4D.
CDK7, sequence (P50613 whole entry): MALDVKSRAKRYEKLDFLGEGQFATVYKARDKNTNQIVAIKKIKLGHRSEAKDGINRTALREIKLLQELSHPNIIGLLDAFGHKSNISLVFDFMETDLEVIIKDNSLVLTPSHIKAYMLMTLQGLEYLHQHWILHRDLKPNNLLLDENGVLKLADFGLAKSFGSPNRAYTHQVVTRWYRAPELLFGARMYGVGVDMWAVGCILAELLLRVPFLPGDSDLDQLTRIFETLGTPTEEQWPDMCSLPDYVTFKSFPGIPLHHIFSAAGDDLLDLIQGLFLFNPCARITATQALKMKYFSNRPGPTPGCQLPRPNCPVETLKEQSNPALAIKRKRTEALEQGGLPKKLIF
The next data set has as its target CDK9 (Homo sapiens, UniProt P50750). The data set is described as follows: KINOMEscan binding to transcriptional kinases. Particulars: for CDK9 Kd (direct binding affinity): Figure 4D.
The next data set addresses CDK8 (Homo sapiens, UniProt P49336). The data set can be described thus: KINOMEscan binding to transcriptional kinases. As to conditions: Figure S4B.
Another data set has as its target CDK13 (Homo sapiens, UniProt Q14004). The data set can be described thus: KINOMEscan binding to transcriptional kinases. As to conditions: Figure S4B.
Another data set addresses CDK11a (Homo sapiens, UniProt Q9UQ88). The data set is described as follows: KINOMEscan binding to transcriptional kinases. Particulars: Figure S4B.
The next data set has as its target CDK11b (Homo sapiens, UniProt P21127). The data set can be described thus: KINOMEscan binding to transcriptional kinases. Particulars: Figure S4B.
For the next data set, the target named is CDK19 (Homo sapiens, UniProt Q9BWU1). The data set can be described thus: KINOMEscan binding to transcriptional kinases. Particulars: Figure S4B.
In data set [5] the test system is primary leukemic BM cells isolated from MLL-AF9-induced AML mice. The data set is described as follows: Ex vivo apoptosis. It counts as cell-based, mouse. Particulars: 18 hr, Annexin V-positive cells. In outline:
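Leukemic mice (>80% GFP+ in PB); BM flushed from femur and tibia, erythrocytes lysed, cells strained. Cells cultured in StemPro-34 with 10 ng/ml IL3, IL6, TPO and SCF, 1.5*10^5 cells per well. Treated 16–18 hr, 5% CO2, with DMSO stocks diluted 1:1000; DMSO-only control. Stained with Annexin V-PE and 7AAD; flow read-out of GFP and PE. Triplicates, mean ± SD.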

The test system of data set [6] is heavy burden MLL-AF9 leukemic mice. The data set is described as follows: Acute in vivo anti-leukemic effect, single oral dose. More on the design: species or system mouse. A digest of the protocol:
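MLL-AF9-IRES-GFP retrovirus-transduced BM cells were passaged through sublethally irradiated (500 rad) mice. 50,000 GFP+ BM cells were then injected IV into irradiated (250 rad) C57BL/6 WT mice aged 8–12 weeks. Mice with >80% GFP+ cells in PB got a single oral dose (e.g. 10 or 20 mg/kg) or vehicle and were sacrificed at short time points (5–6 or 16 hr). Read-outs: […], absolute BM GFP+ blast counts, H&E sections and blood smears; mean ± SD, N ≥ 3.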

Data set [7] has as its system Pol II CTD phosphorylation at Ser2 and Ser5. The data set can be described thus: Western blot of Pol II CTD phosphorylation, primary mouse AML cells. The class given is cell-based. As to conditions: ex vivo 6 hr. A digest of the protocol: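 Primary spleen cells from MLL-AF9 AML mice treated ex vivo for 6 hr with test compounds at several concentrations or DMSO. DMSO stocks diluted 1:1000 into medium. Immunoblot with PP2Ac as loading control.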

Data set [8] shares this test system. The data set can be described thus: Western blot of Pol II CTD phosphorylation, MV4–11 cells. It counts as cell-based. Particulars: MV4–11 human AML cells.
A further data set has as its system Myc, Mdm2, Mcl1 mRNA. The data set is described as follows: qPCR analysis of mouse primary AML BM cells. It counts as cell-based. Particulars: 1 μM, 4 hr ex vivo. A digest of the protocol: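 Primary BM AML cells from MLL-AF9 mice treated ex vivo for 4 hr with 1 μM test compound or DMSO (stocks diluted 1:1000). Myc, Mdm2, Mcl1 and Axin2 transcripts measured by qPCR. N = 3, mean ± SD, Student's t test.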
A general note: Real-time PCR tracks product formation cycle by cycle.

The subject of data set [9] is mouse splenic AML cells (MLL-AF9). The data set is described as follows: Rapid-hit ex vivo AML killing assay. The class given is cell-based. Particulars: 5 mins exposure, washout, further incubation. A digest of the protocol:
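Mouse AML cells were plated at 1.5 × 10^5 per 0.15 mL in StemPro-34 with IL3, IL6, TPO and SCF (10 ng/ml each) at 5% CO2. Test compound was added from DMSO stock diluted 1:1000, with DMSO alone as control. At the set times cells were spun, resuspended in drug-free medium and kept for 18 hr total. Cells were stained with Annexin V-PE/7AAD and read by flow for GFP and PE.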

In data set [10] the test system is cKit^HiCD11b^Low progenitors from Tet2^−/−;Flt3^ITD mice. The data set is described as follows: Ex vivo apoptotic killing of Tet2−/−. The class given is cell-based, mouse. As to conditions: 16 hr after treatment.
The subject of data set [11] is primary human leukemia cells from 5 individual patients. The data set can be described thus: Ex vivo killing of primary human leukemia cells. The class given is cell-based. Particulars: 18–20 hr; for leukemia cell apoptosis: comparable inhibitor concentrations. A digest of the protocol:
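BM mononuclear cells from newly diagnosed, untreated AML patients, isolated by Ficoll after BM biopsy. Used fresh or frozen; frozen cells thawed straight into IMDM with 50% FBS plus DNaseI. Viability stained with Annexin V and 7AAD after blocking with 20% human serum.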

The subject of the next data set is normal C57BL/6 mice. The data set can be described thus: 7-day daily treatment for maximal tolerated dose. The class given is in vivo, mouse. Particulars: 7 days.
Data set [12] has as its target CKIα (Homo sapiens, UniProt P48729). The data set can be described thus: KINOMEscan binding assay. Particulars: Figure 1C.
Another data set deals with CKIδ (Homo sapiens, UniProt P48730). The data set can be described thus: KINOMEscan binding assay. Particulars: Figure 1C.
CKIδ, sequence (P48730 whole entry): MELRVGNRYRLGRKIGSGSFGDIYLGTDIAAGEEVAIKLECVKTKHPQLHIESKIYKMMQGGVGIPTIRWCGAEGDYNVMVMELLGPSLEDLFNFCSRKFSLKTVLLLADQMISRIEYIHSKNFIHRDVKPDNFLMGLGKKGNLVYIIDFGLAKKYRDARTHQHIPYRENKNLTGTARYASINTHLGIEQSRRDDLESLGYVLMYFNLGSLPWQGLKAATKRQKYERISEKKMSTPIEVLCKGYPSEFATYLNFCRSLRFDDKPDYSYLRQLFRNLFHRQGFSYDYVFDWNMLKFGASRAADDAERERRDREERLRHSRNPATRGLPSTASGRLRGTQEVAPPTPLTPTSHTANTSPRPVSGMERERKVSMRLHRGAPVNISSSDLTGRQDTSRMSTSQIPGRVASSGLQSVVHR
The target in the next data set is CKIε (Homo sapiens, UniProt P49674). The data set can be described thus: KINOMEscan binding assay. Particulars: Figure 1C.
CKIε, sequence (P49674 whole entry): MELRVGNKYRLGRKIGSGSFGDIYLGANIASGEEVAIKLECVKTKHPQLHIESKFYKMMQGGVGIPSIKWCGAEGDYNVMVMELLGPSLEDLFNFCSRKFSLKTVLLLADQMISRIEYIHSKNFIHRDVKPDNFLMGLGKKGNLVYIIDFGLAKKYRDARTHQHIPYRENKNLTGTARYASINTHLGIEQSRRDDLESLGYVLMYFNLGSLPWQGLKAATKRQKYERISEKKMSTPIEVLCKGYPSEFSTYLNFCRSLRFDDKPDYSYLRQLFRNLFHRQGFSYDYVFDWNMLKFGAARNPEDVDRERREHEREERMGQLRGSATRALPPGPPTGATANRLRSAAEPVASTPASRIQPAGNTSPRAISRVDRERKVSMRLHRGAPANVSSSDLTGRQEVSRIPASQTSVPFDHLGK
For the next data set, the target named is GSK3α/β. The data set is described as follows: KINOMEscan binding assay. Particulars: Figure 1C.
The next data set deals with p53 in RKO cells. The data set is described as follows: Western blot of RKO cells treated with A-series inhibitors. The class given is cell-based, human. As to conditions: 18 hr. In outline:
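RKO cells grown in DMEM with 10% serum. Treated 18 hr with test compounds at several concentrations or DMSO. Lysates immunoblotted.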

These results are taken from article PMC6701634 (Cell, 2018).

A word on the IC50: it is the concentration at which inhibition is half-maximal.

SMILES strings stand for the structures. A value given as a limit tells only on which side of the number the result lay.

CDK9, sequence (P50750 whole entry): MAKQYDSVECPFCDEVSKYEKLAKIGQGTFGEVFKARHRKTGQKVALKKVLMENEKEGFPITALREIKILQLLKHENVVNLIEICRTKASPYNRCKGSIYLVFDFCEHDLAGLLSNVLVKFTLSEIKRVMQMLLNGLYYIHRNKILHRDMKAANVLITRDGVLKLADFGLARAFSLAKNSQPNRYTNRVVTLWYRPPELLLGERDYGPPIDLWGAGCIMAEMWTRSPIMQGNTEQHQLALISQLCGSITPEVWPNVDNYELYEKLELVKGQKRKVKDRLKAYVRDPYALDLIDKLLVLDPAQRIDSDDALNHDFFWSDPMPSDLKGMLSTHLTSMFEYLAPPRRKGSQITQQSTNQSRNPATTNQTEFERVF
CKIα (Homo sapiens, UniProt P48729), sequence (P48729 whole entry): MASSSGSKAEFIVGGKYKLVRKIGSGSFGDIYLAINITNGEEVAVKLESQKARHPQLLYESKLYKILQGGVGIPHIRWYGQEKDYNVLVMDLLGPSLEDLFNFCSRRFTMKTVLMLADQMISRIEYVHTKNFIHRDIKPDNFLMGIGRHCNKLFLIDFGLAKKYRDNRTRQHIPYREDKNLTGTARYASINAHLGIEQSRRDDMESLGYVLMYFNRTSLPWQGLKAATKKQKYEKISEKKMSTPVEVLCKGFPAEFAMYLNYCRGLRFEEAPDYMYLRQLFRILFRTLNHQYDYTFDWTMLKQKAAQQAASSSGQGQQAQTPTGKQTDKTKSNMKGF
CDK11a, sequence (Q9UQ88 whole entry): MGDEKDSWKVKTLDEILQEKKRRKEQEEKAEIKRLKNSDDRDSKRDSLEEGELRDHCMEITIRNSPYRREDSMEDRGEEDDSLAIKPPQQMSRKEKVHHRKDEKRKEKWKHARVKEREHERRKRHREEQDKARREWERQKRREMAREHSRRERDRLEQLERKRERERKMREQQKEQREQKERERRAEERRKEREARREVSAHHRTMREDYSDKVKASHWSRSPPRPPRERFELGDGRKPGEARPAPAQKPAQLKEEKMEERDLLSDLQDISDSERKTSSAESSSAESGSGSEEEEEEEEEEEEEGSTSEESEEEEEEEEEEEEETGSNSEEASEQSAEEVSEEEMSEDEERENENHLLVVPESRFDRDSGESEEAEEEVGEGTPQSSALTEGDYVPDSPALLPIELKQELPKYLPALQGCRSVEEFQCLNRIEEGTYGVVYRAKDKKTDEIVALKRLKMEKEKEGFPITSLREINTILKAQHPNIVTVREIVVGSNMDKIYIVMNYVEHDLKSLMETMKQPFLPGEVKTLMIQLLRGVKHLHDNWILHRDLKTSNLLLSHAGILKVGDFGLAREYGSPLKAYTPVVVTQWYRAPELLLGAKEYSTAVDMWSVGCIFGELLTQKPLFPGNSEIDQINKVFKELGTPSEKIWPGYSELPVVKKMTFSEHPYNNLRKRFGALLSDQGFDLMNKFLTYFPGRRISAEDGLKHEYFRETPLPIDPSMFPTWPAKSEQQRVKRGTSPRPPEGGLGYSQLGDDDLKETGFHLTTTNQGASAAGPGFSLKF
CDK13, sequence (Q14004 whole entry): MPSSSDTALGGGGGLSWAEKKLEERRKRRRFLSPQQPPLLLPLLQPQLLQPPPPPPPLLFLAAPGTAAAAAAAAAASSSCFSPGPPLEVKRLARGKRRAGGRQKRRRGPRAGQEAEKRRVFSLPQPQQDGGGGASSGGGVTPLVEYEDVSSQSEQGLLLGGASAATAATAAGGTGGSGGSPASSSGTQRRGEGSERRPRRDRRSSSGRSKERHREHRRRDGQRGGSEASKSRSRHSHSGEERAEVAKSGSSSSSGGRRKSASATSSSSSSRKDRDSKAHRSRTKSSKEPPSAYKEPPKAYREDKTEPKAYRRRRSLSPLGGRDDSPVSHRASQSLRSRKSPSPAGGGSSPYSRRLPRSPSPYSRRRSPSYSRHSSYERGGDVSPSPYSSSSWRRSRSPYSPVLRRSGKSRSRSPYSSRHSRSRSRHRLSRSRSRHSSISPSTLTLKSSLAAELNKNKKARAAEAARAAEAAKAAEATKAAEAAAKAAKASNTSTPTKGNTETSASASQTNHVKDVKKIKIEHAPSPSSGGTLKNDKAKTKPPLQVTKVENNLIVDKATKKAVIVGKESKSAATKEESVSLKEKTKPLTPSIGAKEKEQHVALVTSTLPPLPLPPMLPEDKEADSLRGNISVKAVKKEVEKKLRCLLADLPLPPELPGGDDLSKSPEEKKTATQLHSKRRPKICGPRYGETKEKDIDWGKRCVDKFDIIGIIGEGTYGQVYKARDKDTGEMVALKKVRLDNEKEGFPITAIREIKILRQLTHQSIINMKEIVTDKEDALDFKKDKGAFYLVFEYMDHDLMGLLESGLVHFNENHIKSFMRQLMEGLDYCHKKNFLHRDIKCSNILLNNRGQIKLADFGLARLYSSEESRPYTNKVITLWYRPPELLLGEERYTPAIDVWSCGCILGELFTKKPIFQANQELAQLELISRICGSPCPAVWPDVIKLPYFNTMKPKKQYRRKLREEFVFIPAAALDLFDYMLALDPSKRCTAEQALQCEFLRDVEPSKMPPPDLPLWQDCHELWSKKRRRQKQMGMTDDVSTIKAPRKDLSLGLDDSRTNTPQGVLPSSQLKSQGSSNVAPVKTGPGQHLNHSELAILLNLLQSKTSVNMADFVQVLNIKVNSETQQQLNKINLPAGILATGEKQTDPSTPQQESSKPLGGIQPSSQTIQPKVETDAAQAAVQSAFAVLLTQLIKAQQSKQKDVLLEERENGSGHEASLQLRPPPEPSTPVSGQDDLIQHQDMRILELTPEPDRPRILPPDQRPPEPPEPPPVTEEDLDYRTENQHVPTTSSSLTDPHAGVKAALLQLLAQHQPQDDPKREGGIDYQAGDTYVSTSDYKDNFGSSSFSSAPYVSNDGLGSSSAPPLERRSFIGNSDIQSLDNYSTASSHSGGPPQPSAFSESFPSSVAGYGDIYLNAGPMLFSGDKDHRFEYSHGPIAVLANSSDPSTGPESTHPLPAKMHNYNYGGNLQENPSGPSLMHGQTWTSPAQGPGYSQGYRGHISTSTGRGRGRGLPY
CDK11b, sequence (P21127 whole entry): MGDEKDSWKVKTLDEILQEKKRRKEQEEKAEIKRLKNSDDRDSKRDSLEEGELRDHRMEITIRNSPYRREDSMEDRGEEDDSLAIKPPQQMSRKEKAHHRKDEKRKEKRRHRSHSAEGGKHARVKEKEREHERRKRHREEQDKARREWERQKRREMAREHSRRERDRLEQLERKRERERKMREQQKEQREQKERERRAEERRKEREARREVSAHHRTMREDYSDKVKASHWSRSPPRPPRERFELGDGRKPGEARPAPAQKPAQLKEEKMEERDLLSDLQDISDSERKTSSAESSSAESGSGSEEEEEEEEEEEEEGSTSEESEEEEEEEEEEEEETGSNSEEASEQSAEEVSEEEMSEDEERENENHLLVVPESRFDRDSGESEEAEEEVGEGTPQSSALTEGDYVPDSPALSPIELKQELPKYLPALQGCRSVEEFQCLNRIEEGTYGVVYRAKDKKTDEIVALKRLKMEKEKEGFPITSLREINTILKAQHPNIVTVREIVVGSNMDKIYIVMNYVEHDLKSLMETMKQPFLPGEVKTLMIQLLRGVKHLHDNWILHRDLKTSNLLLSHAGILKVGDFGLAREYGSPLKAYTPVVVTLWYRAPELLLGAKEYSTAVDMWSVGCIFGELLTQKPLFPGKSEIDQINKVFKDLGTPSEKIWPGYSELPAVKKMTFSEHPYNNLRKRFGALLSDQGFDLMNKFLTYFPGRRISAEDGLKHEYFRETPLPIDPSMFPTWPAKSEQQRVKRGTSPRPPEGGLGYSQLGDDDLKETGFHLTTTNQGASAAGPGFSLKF

With `Cc1cccc2c1CN([C@H]1CCCC(=O)NC1=O)C2=O` [BTX161, (S)-3-(4-methyl-1-oxoisoindolin-2-yl)azepane-2,7-dione], the CKIα degradation result in the data set with CKIα [1] was “mediates degradation of CKIα better than lenalidomide”. Moreover, the “effect on DDR, p53, MDM2, MYC, MCL1 protein levels (WB)” value in data set [2] is “activates DDR and p53, while stabilizing the p53 antagonist MDM2”. Besides, in data set [3], the “effect on mRNA expression (MYC, MDM2, Wnt targets)” value was “upregulated all the Wnt targets including MYC and did not affect MDM2 mRNA expression”. Further, the “DDR, p53, MDM2 and caspase 3 activation” value in [4] was “augmented p53 and MDM2 protein expression”.
As for `Cn1ncc(-c2nc(NC3CCC(N)CC3)ncc2F)c1CC1CC1` [A86, (1R,4R)-N^1-(4-(5-(cyclopropylmethyl)-1-methyl-1H-pyrazol-4-yl)-5-fluoropyrimidin-2-yl)cyclohexane-1,4-diamine], at CDK7, the “CDK7 Kd (direct binding affinity)” value is given as “low nM Kd values”. For the same molecule, the “inhibition of CDK7 (TFIIH) in binding screen” value at CDK7 (Figure S4B) is on record as “high inhibition”. Further, on CDK9, the “CDK9 Kd (direct binding affinity)” value is “low nM Kd values”. Further, the “inhibition of CDK9 (P-TEFb) in binding screen” value on CDK9 (Figure S4B) is listed as “high inhibition”. In addition, on CDK8, the “inhibition of CDK8 in binding screen” value is recorded as “hardly any inhibition”. Also, the “inhibition of CDK13 in binding screen” value on CDK13 is recorded as “hardly any inhibition”. For the same molecule, the “inhibition of CDK11a in binding screen” value at CDK11a is reported as “hardly any inhibition”. Further, the “inhibition of CDK11b in binding screen” value on CDK11b is “hardly any inhibition”. Besides, at CDK19, the “inhibition of CDK19 in binding screen” value is reported as “hardly any inhibition”. In addition, the “concentration highly effective in inducing leukemia cell apoptosis” value (“concentration highly effective” for short) in data set [5] is not above 160 nM. The “leukemic cell counts (GFP+) in BM and peripheral blood” value in data set [6] (16 hr post single oral dose) was 5%–10%. Also, the “in vivo signaling in leukemic cells after single oral treatment” value in [6] (A51 20 mg/kg 3 and 6 hr, A86 10 mg/kg 5 hr, spleen AML cells WB) is “phospho-CTD inhibition with downregulation of MCL1 and activation of p53, DDR, and caspase 3”. Also, the “effect on DDR, p53, MDM2, MYC, MCL1 protein levels (WB)” value in data set [2] is “abolished the expression of MYC, MDM2, and the anti-apoptotic oncogene MCL1”. Besides, the “effect on mRNA expression (MYC, MDM2, Wnt targets)” value in data set [3] was “marked reduction in mRNA expression of MYC and MDM2”. The “Pol II CTD phosphorylation at Ser2 and Ser5” value in [7] and in data set [8] was “marked reduction” each time. Further, in the data set with Myc, Mdm2, Mcl1 mRNA, the “Myc, Mdm2, and Mcl1 mRNA expression” value is “significant reduction of Myc, Mdm2, and Mcl1 mRNA expression”. Further, the “AML cell killing after short exposure” value in data set [9] is recorded as “sufficient to induce significant AML cell killing”. Besides, the “ex vivo apoptotic killing of cKit^HiCD11b^Low progenitors” value in [10] is on record as “superior to midostaurin”. In [11], the leukemia cell apoptosis entry is “leukemia cell apoptosis”. Also, the IC50 in data set [11] (read-out: IC50 of killing effect, all 5 patient samples) lay within 20 to 50 nM.
In the case of `Cn1ncc(-c2ccnc(N[C@H]3CC[C@H](N)CC3)n2)c1CC1CC1` [A14, (1R, 4R)-N^1-(4-(5-(cyclopropylmethyl)-1-methyl-1H-pyrazol-4-yl)pyrimidin-2-yl)cyclohexane-1,4-diamine], the “concentration highly effective” value in data set [5] is on record as not above 160 nM. Besides, the “effect on hematopoiesis at 5–10 mg/kg” value in the data set on normal C57BL/6 mice (5–10 mg/kg) is “no adverse effect on hematopoiesis”. Moreover, in the data set with normal C57BL/6 mice (doses above 10 mg/kg), the “effect on blood counts at doses above 10 mg/kg” value is “transiently reduced the white blood cells (WBC) and platelet counts”.
Turning to `CN(C)C/C=C/C(=O)Nc1ccc(C(=O)Nc2cccc(Nc3ncc(Cl)c(-c4c[nH]c5ccccc45)n3)c2)cc1` [THZ1], the “pSer2/5 CTD” value in [4] (MV4–11, 4 hr, single agent) is “reduced the pSer2/5 CTD”. Also, the “DDR, p53, MDM2 and caspase 3 activation” value in [4] is “little effect on DDR, p53, and caspase 3 activation”.
On to `CO[C@@H]1[C@H](N(C)C(=O)c2ccccc2)C[C@H]2O[C@]1(C)n1c3ccccc3c3c4c(c5c6ccccc6n2c5c31)C(=O)NC4` [midostaurin, reference compound], for which the leukemia cell apoptosis entry in data set [11] is “but not by A64 or midostaurin”.
For `Cn1ncc(-c2nc(N[C@H]3CC[C@H](n4cccn4)CC3)ncc2Cl)c1CC1CC1` [A64, N-((1R,4R)-4-(1H-pyrazol-1-yl)cyclohexyl)-5-chloro-4-(5-(cyclopropylmethyl)-1-methyl-1H-pyrazol-4-yl)pyrimidin-2-amine], the CKIα affinity entry at CKIα [12] is recorded as “low CKIα affinity”. Besides, the “affinity to CKIδ” value on CKIδ is “high affinity”. The “affinity to CKIε” value on CKIε is recorded as “high affinity”. At GSK3α/β, the GSK3α/β affinity result was “high GSK3α/β affinity”. Also, the “CDK7 Kd (direct binding affinity)” value on CDK7 was “moderately”. In addition, the “CDK9 Kd (direct binding affinity)” value on CDK9 is given as “poorly”. In addition, in the data set with p53 in RKO cells, the p53 induction entry is “only induces p53 at a high concentration”. Further, in data set [11], the leukemia cell apoptosis result is “but not by A64 or midostaurin”.
On to `Cn1ncc(-c2nc(NC3CCC(NCc4cn[nH]c4)CC3)ncc2Cl)c1CC1CC1` [A75, (1R,4R)-N^1-((1H-pyrazol-4-yl)methyl)-N^4-(5-chloro-4-(5-(cyclopropylmethyl)-1-methyl-1H-pyrazol-4-yl)pyrimidin-2-yl)cyclohexane-1,4-diamine], for which the “concentration highly effective” value in [5] is not above 160 nM.
